Measured values as given in ChEMBL document CHEMBL1641374, “Synthesis of antiproliferative flavones from calycopterin, major flavonoid of Calycopteris floribunda Lamk” (Bioorg Med Chem, 2011).
Values belong to the compound of their own block, whether it stands above or below them.

Key:
[1] = system: KB; experiment: Cytotoxicity against human KB cells after 72 hrs by MTS assay; format: functional, cell-based
[2] = system: HL-60; experiment: Induction of apoptosis in human HL60 cells assessed as induction of caspase 3/7 activation at 100 uM relative to control; format: functional
Procedure, shortened: (§1)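 HL60 cells (20,000/well) were treated 24 and 48 h with compounds in DMSO. Vehicle and doxorubicine served as controls. Fluorescence (ex 360/em 465 nm) was followed over 3 h.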

[3] = species on record: Ovis aries; experiment: Inhibition of sheep brain tubulin polymerization after 5 mins
Procedure, shortened: (§2)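 Sheep brain microtubule proteins were purified by two assembly/disassembly cycles (37 °C/0 °C) in 100 mM MES pH 6.6, 1 mM EGTA, 0.5 mM MgCl2. Polymerization rate was followed by turbidity at 350 nm, with deoxypodophyllotoxin as reference. Compounds were tested at ~2×10^-5 M for % inhibition, with IC50 determined for selected compounds.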

[4] = system: KB; experiment: Cytotoxicity against human KB cells at 10^-6 M after 72 hrs by MTS assay; format: functional
Procedure, shortened: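 KB cells in D-MEM with 10% FCS were seeded at 600 cells/well and dosed 24 h later with flavone at 10^-6 M in DMSO. Controls received DMSO at 1% final. After 72 h, MTS was added for 3 h at 37 °C and A490 read in triplicate. Growth inhibition (%) = (1 − OD treated/OD control)×100.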

[5] = Inhibition of sheep brain tubulin polymerization at 2x10'-5 M after 5 mins; design: species or system Ovis aries; procedure, shortened: as §2
[6] = system: HL-60; experiment: Induction of apoptosis in human HL60 cells assessed as late apoptosis cells at 200 nM after 48 hrs by annexin-V-PE/7-AAD staining (reference value: 0.1%); format: functional
[7] = system: HL-60; experiment: Induction of apoptosis in human HL60 cells assessed as viable cells at 200 nM after 48 hrs by annexin-V-PE/7-AAD staining (reference value: 97.4%); format: functional; conditions: HL-60, 48 h, read-out: Activity
[8] = system: HL-60; experiment: Induction of apoptosis in human HL60 cells assessed as late apoptosis cells at 200 nM after24 hrs by annexin-V-PE/7-AAD staining (reference value: 0.2%); format: functional
[9] = system: HL-60; experiment: Induction of apoptosis in human HL60 cells assessed as viable cells at 200 nM after24 hrs by annexin-V-PE/7-AAD staining (reference value: 97.2%); format: functional; conditions: read-out: Activity
[10] = system: HL-60; experiment: Induction of apoptosis in human HL60 cells assessed as early apoptosis cells at 200 nM after 48 hrs by annexin-V-PE/7-AAD staining (reference value: 2.5%); format: functional
[11] = system: HL-60; experiment: Induction of apoptosis in human HL60 cells assessed as early apoptosis cells at 200 nM after24 hrs by annexin-V-PE/7-AAD staining (reference value: 2.6%); format: functional
[12] = system: HL-60; experiment: Induction of apoptosis in human HL60 cells assessed as induction of caspase 3/7 activation at 100 nM relative to control; format: functional; procedure, shortened: as §1
[13] = system: KB; experiment: Induction of cell cycle arrest in human KB cells assessed as accumulation at S phase at 50 nM after 24 hrs by propidium iodide staining-based flow cytometry (reference value: 6.9%); format: functional
[14] = system: PC-3; experiment: Cytotoxicity against human PC3 cells after 72 hrs by MTS assay; format: functional, cell-based; conditions: PC-3, 72 h
[15] = system: KB; experiment: Induction of cell cycle arrest in human KB cells assessed as accumulation at G2/M phase at 50 nM after 48 hrs by propidium iodide staining-based flow cytometry (reference value: 13.8%); format: functional
[16] = system: HL-60; experiment: Induction of apoptosis in human HL60 cells assessed as late apoptosis cells at 50 nM after 48 hrs by annexin-V-PE/7-AAD staining (reference value: 0.1%); format: functional
[17] = system: HepG2; experiment: Cytotoxicity against human HepG2 cells after 72 hrs by MTS assay; format: functional, cell-based; conditions: HepG2, 72 h
[18] = system: HCT-15; experiment: Cytotoxicity against human HCT15 cells after 72 hrs by MTS assay; format: functional, cell-based; conditions: HCT-15, 72 h
[19] = system: KB; experiment: Induction of cell cycle arrest in human KB cells assessed as accumulation at G0/G1phase at 50 nM after 48 hrs by propidium iodide staining-based flow cytometry (reference value: 66.6%); format: functional
[20] = system: HL-60; experiment: Induction of apoptosis in human HL60 cells assessed as late apoptosis cells at 50 nM after24 hrs by annexin-V-PE/7-AAD staining (reference value: 0.2%); format: functional
[21] = system: HL-60; experiment: Induction of apoptosis in human HL60 cells assessed as viable cells at 50 nM after24 hrs by annexin-V-PE/7-AAD staining (reference value: 97.2%); format: functional; conditions: read-out: Activity
[22] = system: SF-268; experiment: Cytotoxicity against human SF268 cells after 72 hrs by MTS assay; format: functional, cell-based; conditions: SF-268, 72 h
[23] = system: HL-60; experiment: Induction of apoptosis in human HL60 cells assessed as early apoptosis cells at 50 nM after 48 hrs by annexin-V-PE/7-AAD staining (reference value: 2.5%); format: functional
[24] = system: KB; experiment: Induction of cell cycle arrest in human KB cells assessed as accumulation at subG1 phase at 50 nM after 48 hrs by propidium iodide staining-based flow cytometry (reference value: 1.2%); format: functional
[25] = system: SK-OV-3; experiment: Cytotoxicity against human SKOV3 cells after 72 hrs by MTS assay; format: functional, cell-based; conditions: SK-OV-3, 72 h
[26] = system: HL-60; experiment: Cytotoxicity against human HL60 cells after 72 hrs by MTS assay; format: functional, cell-based; conditions: HL-60, 72 h
[27] = system: HCT-116; experiment: Cytotoxicity against human HCT116 cells after 72 hrs by MTS assay; format: functional, cell-based; conditions: HCT-116, 72 h
[28] = system: K562; experiment: Cytotoxicity against human K562 cells after 72 hrs by MTS assay; format: functional, cell-based; conditions: K562, 72 h
[29] = system: KB; experiment: Induction of cell cycle arrest in human KB cells assessed as accumulation at G2/M phase at 50 nM after 24 hrs by propidium iodide staining-based flow cytometry (reference value: 19.6%); format: functional
[30] = system: HL-60; experiment: Induction of apoptosis in human HL60 cells assessed as early apoptosis cells at 50 nM after24 hrs by annexin-V-PE/7-AAD staining (reference value: 2.6%); format: functional
[31] = system: KB; experiment: Induction of cell cycle arrest in human KB cells assessed as accumulation at subG1 phase at 50 nM after 24 hrs by propidium iodide staining-based flow cytometry (reference value: 0.7%); format: functional
[32] = system: KB; experiment: Induction of cell cycle arrest in human KB cells assessed as accumulation at S phase at 50 nM after 48 hrs by propidium iodide staining-based flow cytometry (reference value: 18.4%); format: functional
[33] = Cytotoxicity against human HL60R cells after 72 hrs by MTS assay; format: functional, cell-based; conditions: HL-60, 72 h
[34] = system: KB; experiment: Induction of cell cycle arrest in human KB cells assessed as accumulation at G0/G1phase at 50 nM after 24 hrs by propidium iodide staining-based flow cytometry (reference value: 72.9%); format: functional
[35] = system: MIA PaCa-2; experiment: Cytotoxicity against human MIAPaCa2 cells after 72 hrs by MTS assay; format: functional, cell-based; conditions: MIA PaCa-2, 72 h
[36] = system: OVCAR-8; experiment: Cytotoxicity against human OVCAR8 cells after 72 hrs by MTS assay; format: functional, cell-based; conditions: OVCAR-8, 72 h
[37] = system: A549; experiment: Cytotoxicity against human A549 cells after 72 hrs by MTS assay; format: functional, cell-based; conditions: A549, 72 h
[38] = system: HT-29; experiment: Cytotoxicity against human HT-29 cells after 72 hrs by MTS assay; format: functional, cell-based; conditions: HT-29, 72 h
[39] = system: HL-60; experiment: Induction of apoptosis in human HL60 cells assessed as viable cells at 50 nM after 48 hrs by annexin-V-PE/7-AAD staining (reference value: 97.4%); format: functional; conditions: HL-60, 48 h, read-out: Activity
[40] = Cytotoxicity against human MCF7/R cells after 72 hrs by MTS assay; format: functional, cell-based; conditions: MCF7R

inhibition [3]: 2%
SMILES: COc1ccc(-c2oc3c(OC)c(OC)c(OC)c(O)c3c(=O)c2OC)cc1 [5-HYDROXYAURANETIN]
IC50 [1]: 720 nM | fold change (FC) [2]: 4.5 | Activity [4]: 73%

IC50 [5]: 12000 nM
SMILES: COc1ccc(-c2oc3c(OC)c(OC)c(OC)cc3c(=O)c2OC)cc1N
IC50 [1]: 78 nM | fold change (FC) [2]: 3.1 | Activity [4]: 84%

IC50 [5]: 24000 nM
SMILES: COc1ccc(-c2oc3c(OC)c(OC)c(OC)c(N)c3c(=O)c2OC)cc1N
IC50 [1]: 128 nM | fold change (FC) [2]: 3.6 | Activity [4]: 78%

SMILES: COc1cccc2c1C(=O)c1c(O)c3c(c(O)c1C2=O)C[C@@](O)(C(=O)CO)C[C@@H]3O[C@H]1C[C@H](N)[C@H](O)[C@H](C)O1 [DOXORUBICIN]
Activity [6]: 5.6% | viability at 0.2 µM [7]: 5.2% | Activity [8]: 1.2% | viability at 0.2 µM [9]: 52.8% | Activity [10]: 89.2% | Activity [11]: 45.9%

SMILES: COc1ccc(-c2oc3c(OC)c(OC)c(O)c(O)c3c(=O)c2OC)cc1N
IC50 [1]: 10000 nM | Activity [4]: 38%

SMILES: COc1c(OC)c(O)c2c(=O)c(OC)c(-c3ccc(O)c(C=O)c3)oc2c1OC
Activity [4]: <=13%

SMILES: COc1ccc(-c2oc3c(OC)c(OC)c(OC)c(O)c3c(=O)c2OC)cc1C#N
Activity [4]: <=13%

SMILES: COc1ccc(-c2oc3c(OC)c(OC)c(OC)c(O)c3c(=O)c2OC)cc1N(C)C
Activity [4]: 13%

IC50 [5]: 13000 nM
SMILES: COc1ccc(-c2oc3c(OC)c(OC)c(OC)c(O)c3c(=O)c2OC)cc1N
fold change (FC) [12]: 3.2 | IC50 [1]: 25 nM | Activity [13]: 19.2% | IC50 [14]: > 1000 nM | Activity [15]: 14% | Activity [16]: 2.2% | IC50 [17]: 81 nM | IC50 [18]: 12 nM | Activity [19]: 38.5% | Activity [20]: 2.1% | viability at 0.05 µM [21]: 77.1% | IC50 [22]: 400 nM | Activity [23]: 37.6% | Activity [24]: 15.5% | IC50 [25]: 37 nM | IC50 [26]: 36 nM | IC50 [27]: 25 nM | IC50 [28]: 9 nM | Activity [29]: 34.5% | Activity [30]: 20.7% | Activity [31]: 7.3% | Activity [32]: 32% | IC50 [33]: 14 nM | Activity [4]: 96% | Activity [34]: 39.3% | IC50 [35]: 33 nM | IC50 [36]: 105 nM | IC50 [37]: 32 nM | IC50 [38]: 50 nM | viability at 0.05 µM [39]: 60.1% | IC50 [40]: 34 nM

IC50 [5]: 85000 nM
SMILES: COc1ccc(-c2oc3c(OC)c(O)c(OC)c(O)c3c(=O)c2OC)cc1N
IC50 [1]: 6200 nM

SMILES: COc1ccc(-c2oc3c(OC)c(OC)c(OC)c(O)c3c(=O)c2OC)cc1C=O
Activity [4]: <=13%
